Columns and labels:
[1] = test system: Mycobacteroides abscessus; assay: Inhibition of Mycobacterium abscessus ATCC 19977 salicylate synthase expressed in Escherichia coli BL21 (DE3) cells using chorismic acid as substrate assessed as residual activity at 100 uM by fluorimetric assay relative to control
Procedure, shortened: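 Enzyme purified by IMAC and gel filtration, used at 1–2 μM in 50 mM Hepes pH 7.5 with 5 mM MgCl₂ at 37 °C. Reaction started with 50 μM chorismic acid; fluorescence read at Ex 305 / Em 420 nm. Compound tested at a fixed 100 μM; percent residual activity recorded.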

[2] = test system: Mycobacterium tuberculosis; assay: Inhibition of Mycobacterium tuberculosis salicylate synthase expressed in Escherichia coli BL21 cells using chorismic acid as substrate assessed as residual activity at 100 uM by fluorimetric assay relative to control
Procedure, shortened: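 Recombinant His-purified enzyme (IMAC plus gel filtration), 1–2 μM, in 50 mM Hepes pH 7.5, 5 mM MgCl₂ at 37 °C. Reaction started with chorismic acid at a subsaturating 50 μM. Compound tested at a fixed 100 μM. Fluorescence monitored at Ex 305 nm / Em 420 nm, and activity expressed as % residual activity.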

[3] = Inhibition of Mycobacterium abscessus ATCC 19977 salicylate synthase expressed in Escherichia coli BL21 (DE3) cells by fluorimetric assay; parameters: species or system Mycobacteroides abscessus
Procedure, shortened: (§1)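 Purified enzyme (IMAC plus gel filtration) at 1–2 μM in 50 mM Hepes pH 7.5, 5 mM MgCl₂, 37 °C, with 50 μM chorismic acid; fluorimetric read-out at Ex 305 / Em 420 nm. IC50 measured over 0.1–200 μM inhibitor for compounds leaving under 30 % residual activity at 100 μM, fitted as A[I] = A[0]·(1 − [I]/([I]+IC50)).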

[4] = Inhibition of Mycobacterium abscessus ATCC 19977 salicylate synthase expressed in Escherichia coli BL21 (DE3) cells using chorismic acid as substrate by fluorimetric assay; parameters: species or system Mycobacteroides abscessus; procedure, shortened: as §1
[5] = Inhibition of Mycobacterium tuberculosis salicylate synthase expressed in Escherichia coli BL21 cells using chorismic acid as substrate by fluorimetric assay
Procedure, shortened: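 Purified recombinant enzyme, 1–2 μM, in 50 mM Hepes pH 7.5, 5 mM MgCl₂ at 37 °C, with 50 μM chorismic acid. Fluorescence read at Ex 305 nm / Em 420 nm. Run only for compounds with residual activity below 30 % at 100 μM. Activity measured across 0.1–200 μM inhibitor and IC50 fitted as A[I] = A[0]·(1 − [I]/([I]+IC50)).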

[6] = Inhibition of Mycobacterium abscessus ATCC 19977 salicylate synthase expressed in Escherichia coli BL21 (DE3) cells using chorismic acid as substrate in presence of DTT by fluorimetric assay; parameters: species or system Mycobacteroides abscessus
Procedure, shortened: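 IC50 determined in the standard fluorimetric chorismate assay (1–2 μM enzyme, 50 mM Hepes pH 7.5, 5 mM MgCl₂, 37 °C, 50 μM chorismic acid) with 100 μM DTT added to rule out cysteine reactivity.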

[7] = Inhibition of Mycobacterium abscessus ATCC 19977 salicylate synthase expressed in Escherichia coli BL21 (DE3) cells using chorismic acid as substrate in presence of Triton X-100 by fluorimetric assay; parameters: species or system Mycobacteroides abscessus
Procedure, shortened: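 IC50 determined in the standard fluorimetric chorismate assay (1–2 μM enzyme, 50 mM Hepes pH 7.5, 5 mM MgCl₂, 37 °C, 50 μM chorismic acid) with 0.01 % (v/v) Triton X-100 added as detergent.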

[8] = Inhibition of Mycobacterium abscessus ATCC 19977 salicylate synthase expressed in Escherichia coli BL21 (DE3) cells using chorismic acid as substrate in presence of BSA by fluorimetric assay; parameters: species or system Mycobacteroides abscessus
Procedure, shortened: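 IC50 determined in the standard fluorimetric chorismate assay (1–2 μM enzyme, 50 mM Hepes pH 7.5, 5 mM MgCl₂, 37 °C, 50 μM chorismic acid, Ex 305 / Em 420 nm) with 0.1 mg/mL BSA added.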

[9] = Cytotoxicity against human fibroblast assessed as viable cells at 10 uM incubated for 96 hrs by MTS assay relative to control; assay type: toxicity, cell-based; conditions: human fibroblasts, read-out: Activity
Procedure, shortened: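 Juvenile human foreskin fibroblasts grown in DMEM with 10 % FBS, 1 % L-glutamine and penicillin/streptomycin; 1 × 10⁴ cells/well, treated after 24 h at 0.5, 1, 5 and 10 μM. After 96 h, viability read by MTS at 490 nm and expressed as percent of untreated cells; three independent experiments.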

Compound | Activity [1] | Activity [2] | IC50 [4] | IC50 [5] | also measured
Cc1cccc(-c2ccc(C(=O)O)o2)c1 | 54.7% | 104% | – | – | –
O=C(O)c1ccc(-c2ccc(C(F)(F)F)cc2C(F)(F)F)o1 | – | – | – | – | IC50 [3]: ~5 µM
NC(=O)c1cccc(-c2ccc(C(=O)O)o2)c1 | 25.8% | 20.9% | 42.9 µM | 31.4 µM | –
NS(=O)(=O)c1ccccc1-c1ccc(C(=O)O)o1 | 97.1% | – | – | – | –
COC(=O)c1ccc(-c2cccc(S(N)(=O)=O)c2)o1 | 55.3% | – | – | – | –
O=C(O)c1cccc(-c2ccc(C(=O)O)o2)c1 | 33.3% | 27.2% | – | 35.2 µM | –
NS(=O)(=O)c1cccc(-c2cccc(C(=O)O)c2)c1 | 89.4% | – | – | – | –
Nc1cccc(-c2ccc(C(=O)O)o2)c1 | 48.3% | 65.8% | – | – | –
O=C(O)c1ccc(-c2cccc(C(F)(F)F)c2)o1 | 35% | 42% | – | – | –
N#Cc1cccc(-c2ccc(C(=O)O)o2)c1 | 3.2% | 3.1% | 12.1 µM | 6.3 µM | –
O=C(O)c1ccc(-c2cccc(Cl)c2)o1 | 88.3% | 102% | – | – | –
CNC(=O)c1cccc(-c2ccc(C(=O)O)o2)c1 | 53.3% | 84% | – | – | –
NS(=O)(=O)c1cccc(-c2ccc(C(=O)O)o2)c1 | 0.6% | 28.6% | 2.6 µM | 39.7 µM | IC50 [6]: 3.3 µM; IC50 [7]: 2.8 µM; IC50 [8]: 2.8 µM; viability at 96 h, 10 µM [9]: 99.5%
O=C(O)c1ccc(-c2cccc(O)c2)o1 | 65% | 70.4% | – | – | –
NS(=O)(=O)c1ccc(-c2ccc(C(=O)O)o2)cc1 | 16% | – | 19.3 µM | – | –
CS(=O)(=O)c1cccc(-c2ccc(C(=O)O)o2)c1 | 5.4% | 25.8% | 3.6 µM | 34.9 µM | –

Reference: ChEMBL document CHEMBL5518184, “Structural basis for specific inhibition of salicylate synthase from Mycobacterium abscessus” (Eur J Med Chem, 2024)
